# Assays:
# [1] = organism: Mus musculus; experiment: The compound was evaluated in vitro for the immunosuppressive activity in mouse mixed lymphocyte reaction (MLR_M); format: functional
# Summary of the method: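 Cellular immunosuppression read in the mouse mixed lymphocyte reaction or the interleukin-2 reporter gene assay. The IC50 in nM is the mean of three independent experiments.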
# [2] = target: T1, Peptidyl-prolyl cis-trans isomerase A (Homo sapiens, UniProt P62937); experiment: In vitro binding affinity against cyclophilin A by rotamase assay
# T1 sequence (P62937 whole entry): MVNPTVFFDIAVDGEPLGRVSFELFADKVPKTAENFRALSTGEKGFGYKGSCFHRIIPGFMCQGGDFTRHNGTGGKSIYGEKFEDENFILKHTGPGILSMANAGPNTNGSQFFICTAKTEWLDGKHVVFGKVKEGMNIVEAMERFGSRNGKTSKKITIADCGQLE
# [3] = target: T1, Peptidyl-prolyl cis-trans isomerase A; experiment: In vitro binding affinity against cyclophilin A by ELISA
IC50 [1] [nM],IC50 [2] [nM],IC50 [3] [nM],Structure (SMILES)
56,48,93,C/C=C/C[C@@H](C)[C@@H](O)[C@@H]1C(=O)N[C@H](CCC)C(=O)N(C)[C@@H](CO)C(=O)N(C)[C@H](CC(C)C)C(=O)N[C@H](C(C)C)C(=O)N(C)[C@H](CC(C)C)C(=O)N[C@H](C)C(=O)N[C@@H](C)C(=O)N(C)[C@H](CC(C)C)C(=O)N(C)[C@H](CC(C)C)C(=O)N(C)[C@H](C(C)C)C(=O)N1C
140,256,450,C/C=C/C[C@@H](C)[C@@H](O)[C@@H]1C(=O)N[C@H](CCCO)C(=O)N(C)CC(=O)N(C)[C@H](CC(C)C)C(=O)N[C@H](C(C)C)C(=O)N(C)[C@H](CC(C)C)C(=O)N[C@H](C)C(=O)N[C@@H](C)C(=O)N(C)[C@H](CC(C)C)C(=O)N(C)[C@H](CC(C)C)C(=O)N(C)[C@H](C(C)C)C(=O)N1C

Structure (SMILES),IC50 [1] [nM],IC50 [2] [nM],IC50 [3] [nM]
C/C=C/C[C@@H](C)[C@@H](O)[C@H]1C(=O)N[C@@H](CCC)C(=O)N(C)CC(=O)N(C)[C@@H](CC(C)C)C(=O)N[C@@H](C(C)C)C(=O)N(C)[C@@H](CC(C)C)C(=O)N[C@@H](C)C(=O)N[C@H](C)C(=O)N(C)[C@@H](CC(C)C)C(=O)N(C)[C@@H](CC(C)C)C(=O)N(C)[C@@H](C(C)C)C(=O)N1C [GECLOSPORIN],46,130,310
